Results of several laboratories.
Each line is one published result; the experiments were not run side by side.
Target: BMP-2-inducible protein kinase (BMP2K, Homo sapiens, UniProt Q9NSY1)

SMILES | observed | method | concentration | remaining binding [%]
C[C@@H]1CCN(c2nccc(-c3cnn4ncccc34)n2)C1 | binding |  | 1 µM | 97
Cc1cc(NC(=O)c2cccc(S(F)(F)(F)(F)F)c2)cc(-n2ccn3nc(-c4cccnc4)cc23)c1 | cell-free assay | competition with immobilised ligand | 1 µM | 65.9
O=C(NCCCN1CCOCC1)c1ccc(Nc2ncc(Cl)c(-c3ccc(Cl)s3)n2)cc1 | binding | competition with immobilised ligand | 1 µM | 0.1
CNC(=O)[C@@H]1CC[C@@H](n2c(-c3ccc4cnccc4c3)nc3ccc(C(=O)NCc4cccc(C(N)=O)c4)cc32)C1 | binding | competition with immobilised ligand | 1 µM | 95
N[C@H]1CCN(c2nccc(-c3cnn4ncccc34)n2)C1 | binding |  | 1 µM | 88
CCN1CCN(Cc2ccc(C(=O)Nc3ccc(C)c(Oc4ccc5c(c4)CC(=O)N5)c3)cc2C(F)(F)F)CC1 | binding | competition with immobilised ligand | 1 µM | 100
CN(c1nccc(-c2cnn3ncccc23)n1)C1CC1 | binding |  | 1 µM | 100
Cc1cc(C)c(-n2ccn3nc(-c4cccnc4)cc23)cc1NC(=O)c1cc(C#N)cc(S(F)(F)(F)(F)F)c1 | cell-free assay | competition with immobilised ligand | 0.1 µM | 94.7
c1cncc(-c2cccc(Nc3nccc(NC4CCCCC4)n3)c2)c1 | binding | competition with immobilised ligand | 10 µM | 21
CNC(=O)c1ccc(Nc2ncc(C(F)(F)F)c(NCc3nccnc3N(C)S(C)(=O)=O)n2)cc1 | cell-free assay | competition with immobilised ligand | 0.1 µM | 81
c1cnn2ncc(-c3ccnc(N4CCC45COC5)n3)c2c1 | binding |  | 1 µM | 61
Nc1ncc2c(n1)-c1c([nH]c3ccc(C#CC4CC4)cc13)CCCC2 | binding | competition with immobilised ligand | 1 µM | 88
FC(F)(F)c1ccc2c(c1)nc(-c1cccnc1)n2C1CC1 | cell-free assay | competition with immobilised ligand | 1 µM | 100
CN(C)c1nccc(-c2cnn3ncccc23)n1 | binding |  | 1 µM | 100
Cc1c(C(=O)O)cc(-c2ccc(C3CCNCC3)cc2)c2ccc(-c3ccc(C(F)(F)F)cc3)cc12 | binding | competition with immobilised ligand | 1 µM | 83
O=C(NCCCN1CCOCC1)c1ccc(Nc2nccc(-c3cc4ccccc4s3)n2)cc1 | binding | competition with immobilised ligand | 1 µM | 0.7
O=C(Nc1c[nH]nc1C(=O)NC1CCNCC1)c1cc(F)cc(F)c1 | binding | competition with immobilised ligand | 1 µM | 53
CC1CCCN1c1nccc(-c2cnn3ncccc23)n1 (stereo not shown) | binding |  | 1 µM | 95
O=C(N1CCS(=O)(=O)CC1)N1C[C@H](c2ccc(OC(F)(F)F)cc2)C[C@H](c2nc(C3CC3)no2)C1 | cell-free assay | competition with immobilised ligand | 1 µM | 97
Cc1cnc(Nc2ccc(C(=O)N3CCC(N4CCCC4)CC3)cc2)nc1-c1cc2ccccc2s1 | binding | competition with immobilised ligand | 1 µM | 0.2
CN(C)c1ncc(F)c(-c2cnn3ncccc23)n1 | binding |  | 1 µM | 100
O=C(O)[C@H]1[C@H](Cn2nnc3ccccc3c2=O)CC[C@@H]1C(=O)c1ccc(OCCC2CCOCC2)cc1 | cell-free assay | competition with immobilised ligand | 1 µM | 86
